Eleven compounds from ChEMBL document CHEMBL2440016, “Targeting the human parasite Leishmania donovani: discovery of a new promising anti-infectious pharmacophore in 3-nitroimidazo[1,2-a]pyridine series” (Bioorg Med Chem, 2013) can be followed below.

For data set [1], the system named is Leishmania donovani. Nature of the data set: Antimicrobial activity against Leishmania donovani promastigotes. Type of data set: functional, organism-based. The method, boiled down: (§1)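 Log-phase promastigotes in Schneider's medium with 20% FCS, 2 mM L-glutamine and penicillin/streptomycin, at 10⁶ parasites/mL. Compound dilutions run in duplicate, final DMSO <0.5%, 72 h at 27 °C. MTT 0.5 mg/mL for 6 h at 27 °C, formazan dissolved in DMSO, A570.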

In data set [2] the test system is Leishmania donovani. The experiment in a line: Antimicrobial activity against Leishmania donovani amastigotes. Type of data set: functional, organism-based. The method, boiled down:
(§2)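 J774A.1 macrophages seeded at 5x10⁴ cells/mL, 24 h at 37 °C, 6% CO2. L. donovani promastigotes acidified 24 h at 27 °C in Schneider 20% FCS pH 5.4, then used to infect at 10:1 for 24 h. Compounds added in duplicate, final DMSO <0.5%, 120 h at 37 °C. Cells methanol-fixed and Giemsa-stained, ≥200 cells counted for % infected. IC50 by non-linear regression, mean of three independent experiments.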

The test system of data set [3] is HepG2. Nature of the data set: (§3) Cytotoxicity against human HepG2 cells after 72 hrs by MTT assay. Type of data set: cell-based. The note with it: hepg2, 72 h. The method, boiled down: (§4)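 Cells plated in RPMI with 10% FCS, L-glutamine and penicillin/streptomycin, 24 h at 37 °C, 6% CO2. Compound dilutions then added for 72 h. MTT 0.5 mg/mL in PBS for 2 h, formazan dissolved in DMSO, A570 with 630 nm reference. Viability taken as % of untreated control. Doxorubicin served as positive control. CC50 from the dose-response curve.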
(In general: Tetrazolium assays rely on reduction of a dye to a coloured formazan, in cell work by metabolically active cells.)

A short description of data set [4]: Cytotoxicity against mouse J774.1 cells after 72 hrs by MTT assay. Type of data set: cell-based. To be noted: for CC50: j774.1, 72 h; for CC50 at 72 h: J774.1 cells. The method, boiled down: as §4
Data set [5] relates to Leishmania donovani. The experiment in a line: Antimicrobial activity against Leishmania donovani MHOM/IN/00/DEVI promastigotes after 72 hrs by MTT assay. Type of data set: functional, organism-based. The procedure, abridged:
as §1

Data set [6] can be described thus: Selectivity ratio of IC50 for Plasmodium falciparum K1 to IC50 for Leishmania donovani MHOM/IN/00/DEVI amastigotes. Type of data set: functional.
Data set [7] can be described thus: Selectivity ratio of IC50 for Plasmodium falciparum K1 to IC50 for Leishmania infantum MCAN/ES/98/LLM-877 promastigotes. Type of data set: functional.
Data set [8] has as its system Plasmodium falciparum. Nature of the data set: Antiplasmodial activity against Plasmodium falciparum K1 infected in human erythrocytes after 72 hrs by SYBR Green I fluorescence assay. Type of data set: functional, organism-based. To be noted: K1, 72 h. The method, boiled down:
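K1 strain, resistant to chloroquine, pyrimethamine and proguanil, grown in A+ human erythrocytes with RPMI 1640, HEPES, NaHCO3 and 10% A+ serum. Rings synchronized with 5% sorbitol. Compounds tested at 2% hematocrit and 1% parasitaemia, 72 h at 37 °C in 5% O2, 5% CO2, in triplicate. DNA read by SYBR Green I lysis, 15 min, ex 497/em 520 nm. IC50 from three independent experiments.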

Data set [9] deals with Leishmania donovani. The experiment in a line: Antimicrobial activity against Leishmania donovani MHOM/IN/00/DEVI amastigotes infected in mouse J774.1 cells after 120 hrs by microscopic analysis. The note with it: J774.1, 120 h. Type of data set: functional, organism-based. The method, boiled down:
as §2

Data set [10] relates to Leishmania infantum. Nature of the data set: Antimicrobial activity against Leishmania infantum MCAN/ES/98/LLM-877 promastigotes after 72 hrs by MTT assay. Type of data set: functional, organism-based. To be noted: MCAN/ES/98/LLM-877, 72 h. The procedure, abridged:
as §1

The nature of data set [11]: Selectivity ratio of IC50 for Plasmodium falciparum K1 to IC50 for Leishmania donovani MHOM/IN/00/DEVI promastigotes. Type of data set: functional.
Data set [12] is described as follows: Selectivity index, ratio of CC50 for human HepG2 cells to IC50 for Leishmania donovani MHOM/IN/00/DEVI. Type of data set: functional. The method, boiled down: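 SI = HepG2 CC50 / L. donovani IC50.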
The nature of data set [13]: as §3. Type of data set: cell-based. The note with it: HepG2 cells. The procedure, abridged: as §4
Data set [14] is described as follows: Selectivity index, ratio of CC50 for mouse J774.1 cells to IC50 for Leishmania donovani MHOM/IN/00/DEVI. Type of data set: functional.
Setting [15] is: Leishmania donovani, MHOM/IN/00/DEVI, 72 h, read-out: IC50.

For `CSc1ccc(OCc2ncc([N+](=O)[O-])n2C)cc1` [FEXINIDAZOLE], the IC50 in data set [1] came to 5.6 µM; in data set [2], 2.8 µM.
As for `COc1ccc(-c2ccc3nc(CS(=O)(=O)c4ccccc4)c([N+](=O)[O-])n3c2)cc1`, the CC50 result in data set [3] and in [4] was “ND(Insoluble)” throughout. Besides, the concentration for half-maximal inhibition (IC50) entry in data set [5] is “ND(Insoluble)”.
For `O=[N+]([O-])c1c(CS(=O)(=O)c2ccccc2)nc2c(Br)cc(Br)cn12`, the Ratio IC50 worked out at 3 in data set [6], 4.8 in data set [7] and 8.9 in data set [11]. In addition, the IC50 came to 16 µM in data set [8], 5.5 µM in data set [9], 3.3 µM in [10] and 1.8 µM in [5] (setting [15]). In addition, the “Ratio CC50/IC50” value is given as above 17.2 in data set [12] and above 13.4 in data set [14]. Besides, the values for the CC50 at 72 h in [13] and in data set [4] were above 31 µM and above 25 µM, respectively.
Take `O=[N+]([O-])c1c(CS(=O)(=O)c2ccccc2)nc2ccc(-c3cccc(C(F)(F)F)c3)cn12`: the cytotoxic concentration (CC50) result in data set [3] and in data set [4] was “ND(Insoluble)” throughout. Also, in data set [5], the half-inhibitory concentration (IC50) entry is “ND(Insoluble)”.
In turn, `CCCCCCCCCCCCCCCCOP(=O)([O-])OCC[N+](C)(C)C` [MILTEFOSINE] had an IC50 in data set [9] of 6.8 µM. Besides, the midpoint of cytotoxicity in data set [4], the CC50 at 72 h, lay at 94.6 µM.
The compound `COc1ccc(Sc2c([N+](=O)[O-])cc(C#N)cc2[N+](=O)[O-])cc1` gave an IC50 in data set [2] of 0.7 µM.
For the compound `O=[N+]([O-])c1c(CS(=O)(=O)c2ccccc2)nc2ccc(-c3ccc4ccccc4c3)cn12`, the CC50 entry in data set [3] and in data set [4] was “ND(Insoluble)” throughout. Further, the half-inhibitory concentration (IC50) result in [5] is listed as “ND(Insoluble)”.
Consider `O=[N+]([O-])c1c(CS(=O)(=O)c2ccccc2)nc2ccc(Br)cn12`, for which the half-inhibitory concentration (IC50) is 41.2 µM in data set [8], above 25 µM in [9], above 25 µM in data set [10] and 14 µM in data set [5] (setting [15]). Further, the “Ratio CC50/IC50” value in data set [12] is given as above 7.1; in data set [14], 2.5. Besides, the results for the CC50 at 72 h in [13] and in [4] were above 100 µM and 34.3 µM, respectively.
In [9], `N=C(N)c1ccc(OCCCCCOc2ccc(C(=N)N)cc2)cc1` [PENTAMIDINE] came in with an IC50 above 20 µM. Moreover, the results for the “Ratio CC50/IC50” value in data set [12] and in data set [14] were 0.4 and 0.1, respectively. Further, in data set [4], the CC50 at 72 h came to 1 µM.
As for `C[C@@H]1[C@H](O)[C@@H](C)/C=C/C=C/C=C/C=C/C=C/C=C/C=C/[C@H](O[C@@H]2O[C@H](C)[C@@H](O)[C@H](N)[C@@H]2O)C[C@@H]2O[C@](O)(C[C@@H](O)C[C@@H](O)[C@H](O)CC[C@@H](O)C[C@@H](O)CC(=O)O[C@H]1C)C[C@H](O)[C@H]2C(=O)O` [AMPHOTERICIN B], the IC50 in data set [9] was determined as 0.07 µM; in [10], 0.04 µM. In data set [4], this compound registered a half-maximal cytotoxic concentration (CC50) at 72 h of 3.1 µM.
In the case of `O=C1C(O)=C([C@H]2CC[C@H](c3ccc(Cl)cc3)CC2)C(=O)c2ccccc21` [ATOVAQUONE], the 50% inhibitory concentration (IC50) in [8] was 0.0015 µM.

The term IC50 denotes the concentration that gives 50% inhibition. The CC50 is the concentration at which the toxic effect on the cells reaches its halfway point.
